From ChEMBL document CHEMBL1153499, “Synthesis, biological evaluation, and metabolic stability of acrylamide derivatives as novel CCR3 antagonists” (Bioorg Med Chem, 2009)

How the values were obtained:
[1] = Permeability by PAMPA; assay type: ADME; conditions: read-out: permeability
Procedure, shortened: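 PAMPA permeability measured at pH 6.5.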

[2] = Apparent permeability across human Caco-2 cells; assay type: ADME, cell-based
[3] = Tmax in mouse at 3 mg/kg, po; assay type: ADME, organism-based; design: dose 3 mg/kg, route oral; conditions: in vivo
[4] = Volume of distribution at steady state in mouse at 1 mg/kg, iv; assay type: ADME, organism-based; design: dose 1 mg/kg, route intravenous; conditions: in vivo, read-out: Vdss
[5] = AUC (0 to infinity) in mouse at 1 mg/kg, iv; assay type: ADME, organism-based; design: time infinity, dose 1 mg/kg, route intravenous; conditions: plasma
[6] = AUC (0 to infinity) in mouse at 3 mg/kg, po; assay type: ADME, organism-based; design: time infinity, dose 3 mg/kg, route oral; conditions: plasma
[7] = Bioavailability in mouse at 3 mg/kg, po; conditions: in vivo

O=C(NC1CC2CCC(C1)N2Cc1ccc2cc(F)ccc2c1)c1ccccc1-c1ccccc1 (stereo not given)
Papp [1]: > 300 nm/s

O=C(C=C1CCN(C(=O)c2ccccc2O)CC1)N[C@@H]1CCN(Cc2ccc3cc(F)ccc3c2)C1
Papp [2]: 40 nm/s
Tmax [3]: 48 min
Vd [4]: 9.88 L/kg
AUC(0-inf) [5]: 0.19 µg·h/mL
AUC(0-inf) [6]: 0.2 µg·h/mL
bioavailability [7]: 35%

Cc1ccc(C(=O)N2CCC(=CC(=O)N[C@@H]3CCN(Cc4ccc5cc(F)ccc5c4)C3)CC2)c(O)c1
Papp [1]: 273 nm/s

O=C(NC1CC2CCC(C1)N2Cc1ccc2cc(F)ccc2c1)c1cc[n+]([O-])cc1C(=O)N1CCCCC1 (stereo not given)
Papp [1]: 47 nm/s

O=C(C=C1CCN(C(=O)c2ccccc2)CC1)N[C@@H]1CCN(Cc2ccc3cc(F)ccc3c2)C1
Papp [1]: 199 nm/s
